By IC80 is commonly meant the point of the concentration-response curve where the effect stands at 80%. The low end stands for an effect from little substance, the high end for a need for much substance. In general, solubility refers to how much of the substance goes into solution per volume. Low readings indicate a poorly soluble substance, high ones a readily soluble substance.

This is an account of results in ChEMBL document CHEMBL2086221, “Armeniaspiroles, a new class of antibacterials: Antibacterial activities and total synthesis of 5-chloro-Armeniaspirole A” (Bioorg Med Chem Lett, 2012).

In brackets after ≈: the same amount, converted by molar mass. Activity calls are given as the source filed them. The rule behind the calls is not given here.

In series [1] the test system is Escherichia coli. The series can be described thus: Bacteriostatic activity against Escherichia coli ATCC 35218 expressing LacR by time kill study. It counts as functional, organism-based.
Series [2] has as its system Streptococcus pneumoniae. Description: Antibacterial activity against penicillin-resistant Streptococcus pneumoniae DSM 11865 at >1 ug/mL after 48 hrs. It is filed as functional, organism-based.
Series [3] has as its system Enterococcus faecium. The series can be described thus: Bacteriostatic activity against vancomycin-resistant Enterococcus faecium DSM 17050 by time kill study in presence of fetal calf serum. It counts as functional, organism-based.
Series [4] relates to Pseudomonas aeruginosa. Description: Antibacterial activity against Pseudomonas aeruginosa ATCC 27853 at >1 ug/mL after 48 hrs. It counts as functional, organism-based.
Series [5] relates to Pseudomonas aeruginosa. Description: Bacteriostatic activity against Pseudomonas aeruginosa ATCC 27853 by time kill study. It is filed as functional, organism-based.
Series [6] relates to Enterococcus faecium. The series can be described thus: Antibacterial activity against vancomycin-resistant Enterococcus faecium DSM 17050 at >1 ug/mL after 48 hrs. It counts as functional, organism-based.
Series [7] concerns Staphylococcus aureus. Description: Antibacterial activity against methicillin-resistant Staphylococcus aureus ATCC 33592 at >1 ug/mL after 48 hrs. It counts as functional, organism-based.
In series [8] the test system is Escherichia coli. Description: Bacteriostatic activity against Escherichia coli ATCC 35218 expressing LacR by time kill study in presence of fetal calf serum. It is filed as functional, organism-based.
The subject of series [9] is Staphylococcus aureus. Description: Bacteriostatic activity against methicillin-resistant Staphylococcus aureus ATCC 33592 by time kill study in presence of fetal calf serum. It counts as functional, organism-based.
For series [10], the system named is Streptococcus pneumoniae. The series can be described thus: Bacteriostatic activity against penicillin-resistant Streptococcus pneumoniae DSM 11865 by time kill study in presence of fetal calf serum. It counts as functional, organism-based.
Series [11] relates to Escherichia coli. Description: Antibacterial activity against Escherichia coli ATCC 35218 expressing LacR at >1 ug/mL after 48 hrs. It counts as functional, organism-based.
Series [12] deals with Pseudomonas aeruginosa. The series can be described thus: Bacteriostatic activity against Pseudomonas aeruginosa ATCC 27853 by time kill study in presence of fetal calf serum. It is filed as functional, organism-based.
Series [13] concerns Staphylococcus aureus. The series can be described thus: Antibacterial activity against methicillin-resistant Staphylococcus aureus ATCC 33592. It is filed as functional.
For series [14], the system named is Staphylococcus aureus. Description: Antibacterial activity against methicillin-resistant Staphylococcus aureus ATCC 33592 infected in mouse assessed as host survival at 20 mg/kg/day, iv relative to control. It is filed as functional.
Series [15] has as its system Streptococcus pneumoniae. The series can be described thus: Antibacterial activity against penicillin-resistant Streptococcus pneumoniae DSM 11865. It counts as functional.
For series [16], the system named is Staphylococcus aureus. Description: Antibacterial activity against methicillin-resistant Staphylococcus aureus ATCC 33592 infected in mouse assessed as log reduction in bacteremia at 20 mg/kg/day, iv relative to control. It is filed as functional.
In series [17] the test system is Staphylococcus aureus. The series can be described thus: Antibacterial activity against methicillin-resistant Staphylococcus aureus ATCC 33592 infected in mouse assessed as log reduction in bacteremia at 40 mg/kg/day, sc relative to control. Conditions: route subcutaneous. It counts as functional. Put shortly:
(§1)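 Mice with MRSA ATCC33592 septicemia were dosed sc at 20, 40 or 80 mg/kg/d in 5% ethanol/5% Solutol/Tris-NaCl buffer pH 9. Survival was scored in six animals per group, and log reduction of blood bacteremia in five animals per group. Results are given as mean ± sem against the vehicle-treated group (P < 0.05 or P < 0.001).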

In series [18] the test system is Enterococcus faecium. The series can be described thus: Antibacterial activity against vancomycin-resistant Enterococcus faecium DSM 17050. It is filed as functional.
For series [19], the system named is Staphylococcus aureus. The series can be described thus: Antibacterial activity against methicillin-resistant Staphylococcus aureus ATCC 33592 infected in mouse assessed as host survival at 40 mg/kg/day, sc relative to control. It is filed as functional. Conditions: ATCC 33592, sc, route subcutaneous. In outline: as §1
Series [20] concerns Escherichia coli. The series can be described thus: Antibacterial activity against Escherichia coli ATCC 35218 expressing LacR. It counts as functional.
Series [21] has as its system Pseudomonas aeruginosa. Description: Antibacterial activity against Pseudomonas aeruginosa ATCC 27853. It counts as functional.
Series [22] in a line: Chemical stability of the compound in PBS buffer up to 24 hrs at pH 7.4. It is filed as physicochemical. Conditions: pH 7.4, 24 h.
The nature of series [23]: Solubility of the compound in PBS buffer at pH 7.4. It counts as physicochemical.
The test system of series [24] is Enterococcus faecium. The series can be described thus: Bacteriostatic activity against vancomycin-resistant Enterococcus faecium DSM 17050 by time kill study. It counts as functional, organism-based.
[25] abbreviates: Staphylococcus aureus, ATCC 33592.
The mark [26] stands for this setting: Streptococcus pneumoniae, DSM 11865.
The mark [27] stands for this setting: Enterococcus faecium, DSM 17050.

With `CCCCCCc1c(O)c(Cl)cc2c1O[C@]1(C2=O)C(Cl)=C(Cl)C(=O)N1C` (stereo in doubt; form 1) [listing 1 of 2 here], the Activity result in the series on Escherichia coli [1] and with Pseudomonas aeruginosa [5] was “Dose-dependent effect” in each case. For the same compound, the outcome in the series on Streptococcus pneumoniae [2], in the series on Pseudomonas aeruginosa [4], with Enterococcus faecium [6], with Staphylococcus aureus [7] and in the series on Escherichia coli [11] was Active. The outcome in the series with Enterococcus faecium [3], with Escherichia coli [8], in the series on Staphylococcus aureus [9], with Streptococcus pneumoniae [10] and in the series on Pseudomonas aeruginosa [12] was inactive.
With `CN[C@H](CC(C)C)C(=O)N[C@H]1C(=O)N[C@@H](CC(N)=O)C(=O)N[C@H]2C(=O)N[C@H]3C(=O)N[C@H](C(=O)N[C@H](C(=O)O)c4cc(O)cc(O)c4-c4cc3ccc4O)[C@H](O)c3ccc(c(Cl)c3)Oc3cc2cc(c3O[C@@H]2O[C@H](CO)[C@@H](O)[C@H](O)[C@H]2O[C@H]2C[C@](C)(N)[C@H](O)[C@H](C)O2)Oc2ccc(cc2Cl)[C@H]1O` [VANCOMYCIN], the IC80 was 0.4 µM with Staphylococcus aureus [13] (setting [25]), 0.2 µM in the series with Streptococcus pneumoniae [15] (setting [26]) and above 30 µM in the series on Enterococcus faecium [18] (setting [27]). Further, in the series on Staphylococcus aureus [14], the survival at 20 mg/kg/day was 100%. Besides, the results for the FC in the series on Staphylococcus aureus [16] and in the series on Staphylococcus aureus [17] were 4.2 and 4, respectively. Further, in the series on Staphylococcus aureus [19], the survival at 40 mg/kg/day was 100%.
Consider `CCCCCCc1c(O)c(Cl)cc2c1OC1(C2=O)C(Cl)=C(Cl)C(=O)N1C` (racemic), for which the outcome in the series with Streptococcus pneumoniae [2], in the series on Pseudomonas aeruginosa [4], in the series on Enterococcus faecium [6], in the series on Staphylococcus aureus [7] and in the series with Escherichia coli [11] was Active. The IC80 in the series with Staphylococcus aureus [13] (setting [25]) is 3.1 µM; in the series with Escherichia coli [20] it was above 30 µM; in the series with Pseudomonas aeruginosa [21], above 30 µM; with Streptococcus pneumoniae [15] (setting [26]), 1.3 µM; in the series with Enterococcus faecium [18] (setting [27]), 5.2 µM. The result in the series with Enterococcus faecium [3], in the series with Escherichia coli [8], with Staphylococcus aureus [9], in the series on Streptococcus pneumoniae [10] and with Pseudomonas aeruginosa [12] was inactive.
For the compound `CCCCCCc1c(O)c(Cl)cc2c1O[C@]1(C2=O)C(Cl)=C(Cl)C(=O)N1C` (stereo in doubt; form 1) [listing 2 of 2 here], the IC80 in the series with Staphylococcus aureus [13] (setting [25]) is 5.1 µM; in the series on Escherichia coli [20], above 30 µM; in the series with Pseudomonas aeruginosa [21] it was above 30 µM; in the series on Streptococcus pneumoniae [15], 1.7 µM; in the series with Enterococcus faecium [18] (setting [27]), 8.5 µM.
On to `CC(C)CCCc1c(O)ccc2c1O[C@]1(C2=O)C(Cl)=C(Cl)C(=O)N1C` [ARMENIASPIROLE B], for which the result in the series on Streptococcus pneumoniae [2], with Pseudomonas aeruginosa [4], in the series on Enterococcus faecium [6], with Staphylococcus aureus [7] and with Escherichia coli [11] was Active. Further, the result with Enterococcus faecium [3], in the series on Escherichia coli [8], in the series on Staphylococcus aureus [9], in the series on Streptococcus pneumoniae [10] and in the series with Pseudomonas aeruginosa [12] was inactive. Also, the Stability entry in [22] is “Stable”. The compound also returned a solubility in series [23] of 10 µg/mL (≈ 26 µM).
Regarding `CCCCCCc1c(O)c(Cl)cc2c1O[C@]1(C2=O)C(Cl)=C(Cl)C(=O)N1C` (stereo in doubt; form 2) [listing 1 of 2 here], the Activity entry with Escherichia coli [1], in the series with Enterococcus faecium [24] and in the series on Pseudomonas aeruginosa [5] was “Dose-dependent effect” each time. Also, the outcome in the series on Streptococcus pneumoniae [2], in the series on Pseudomonas aeruginosa [4], with Enterococcus faecium [6], in the series on Staphylococcus aureus [7] and in the series on Escherichia coli [11] was Active. The result in the series with Enterococcus faecium [3], with Escherichia coli [8], with Staphylococcus aureus [9], in the series on Streptococcus pneumoniae [10] and in the series on Pseudomonas aeruginosa [12] was inactive.
`CCCCCCc1c(O)c(Cl)cc2c1O[C@@]1(C2=O)C(Cl)=C(Cl)C(=O)N1C`: the outcome with Streptococcus pneumoniae [2], in the series on Pseudomonas aeruginosa [4], with Enterococcus faecium [6], with Staphylococcus aureus [7] and in the series with Escherichia coli [11] was Active. Also, the IC80 with Staphylococcus aureus [13] (setting [25]) was 1.4 µM; with Escherichia coli [20] it was above 30 µM; in the series with Pseudomonas aeruginosa [21], above 30 µM; in the series with Streptococcus pneumoniae [15] (setting [26]), 0.5 µM; in the series on Enterococcus faecium [18] (setting [27]) it was 6.7 µM. Further, the result with Enterococcus faecium [3], in the series with Escherichia coli [8], in the series on Staphylococcus aureus [9], in the series on Streptococcus pneumoniae [10] and with Pseudomonas aeruginosa [12] was inactive.
Regarding `CCCCCCc1c(O)c(Cl)cc2c1O[C@]1(C2=O)C(Cl)=C(Cl)C(=O)N1C` (stereo in doubt; form 2) [listing 2 of 2 here], the 80% effect concentration (IC80) in the series on Staphylococcus aureus [13] was 3.7 µM; in the series with Streptococcus pneumoniae [15] it was 0.4 µM; in the series on Enterococcus faecium [18], 8.2 µM.
For the compound `CC[C@H](C)CCCc1c(O)ccc2c1O[C@]1(C2=O)C(Cl)=C(Cl)C(=O)N1C` [ARMENIASPIROLE C], the outcome in the series with Streptococcus pneumoniae [2], in the series on Pseudomonas aeruginosa [4], in the series on Enterococcus faecium [6], in the series on Staphylococcus aureus [7] and in the series with Escherichia coli [11] was Active. Moreover, the outcome with Enterococcus faecium [3], in the series with Escherichia coli [8], in the series with Staphylococcus aureus [9], in the series with Streptococcus pneumoniae [10] and with Pseudomonas aeruginosa [12] was inactive. Moreover, the Stability entry in [22] was “Stable”. Also, the solubility in series [23] was found to be 5 µg/mL (≈ 12.6 µM).
